# Cl transport mod: KCC2 (human) Cl- transport modulation; KCC2 cells, thallium flux FluoZin-2 fluorescence; B-score of Tl+ flux slope (higher = more flux/activation; lower = inhibition) at 10 µM; 190,000 tested, 2.2% active;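 active means thallium flux slope and its plate-corrected score both differing from the plate sample mean at a set confidence after two filtering rounds, in either direction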;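 further: slope of fluorescence scaled to starting intensity during 10 to 20 s after thallium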
# RBBP9 inh: human RBBP9 hydrolase inhibition; recombinant RBBP9, FP-Rh probe fluorescence polarization; inhibition, % at 7.94 µM; 220,000 tested, 0.2% active; AID 1515;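 active means inhibition above the campaign mean of all tested compounds plus 3 SD, cut at about 14% in these data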;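 further: plate controls were DMSO wells with RBBP9 for no effect and wells lacking RBBP9 protein for full effect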
#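 System: RBBP9 protein / Quantity: 2.5 µM RBBP9 dispensing solution, before mixing / Also added: Serine-hydrolase probe FP-Rh, 375 nM pre-mixing / Dosing: 7.94 µM single dose, 0.794% DMSO / Timing: enzyme-compound preincubation 30 min, then probe labeling 45 min, 25 °C / Signal: FP readout at 525/598 nm / Controls: DMSO-treated enzyme wells and wells lacking RBBP9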
# WT yeast gro inh: growth inhibition of WT yeast, mitochondrial fusion screen; mitochondrial fusion phenotypic screen, WT strain; inhibition, % at 10 µM; 190,000 tested, 2.1% active; AID 1362; in the data active means inhibition above about 58%; tested in S. cerevisiae
# 14-3-3 Bad PPI: disrupts binding of bovine 14-3-3 zeta to phospho-Bad peptide. P63103. TR-FRET 14-3-3zeta/Dy647-pBad peptide displacement, 1 h. inhibition, % at 21.7 µM. 220,000 tested, 0.71% active. AID 781;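 active means inhibition above about 70%, limit read from the data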;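 further: 0% = full 14-3-3 plus peptide FRET controls and 100% = background without 14-3-3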
# p47phox inh: p47phox (human) inhibition; 220,000 tested, 0.53% active; inhibition, % at 24.7 µM; p47phox/p22phox peptide binding, fluorescence polarization, 2 h; AID 1274; P14598;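 active means inhibition above about 30%, limit read from the data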;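 further: 0% = p47phox with labelled peptide and 100% = labelled peptide alone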
# ROMK primary: modulates human ROMK potassium channel activity; P48048; Tet-inducible ROMK, thallium flux fluorescence; actives lie on both sides; B-score at 10 µM; 130,000 tested, 2% active;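 active means signal ratio slope over the read window, or its plate-corrected B-score, at least 3 SD from the plate mean, either direction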;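 further: B-score of the F/F0 ratio slope over 7 to 12 s after thallium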
# * = called active by the depositor; / = no result given; [ ] = dose if it differs, or a comment. Most compounds without a hit are left out; they make up all but 5.8% or so of the library.
SMILES,Cl transport mod,RBBP9 inh,WT yeast gro inh,14-3-3 Bad PPI,p47phox inh,ROMK primary
CC(C)(C)OC(=O)N1CCN(C(=O)c2cccnc2Cl)CC1,-0.34,-1,0,-8,-7,-0.34
N#CC(C#N)=C1C=CC=CN1/C(=C\c1ccco1)C(=O)c1ccc(Br)cc1,0.82,3,71*,-8,-18,/
O=C(c1ccc(Cl)cc1)n1c(NCc2ccccc2)n[nH]c1=S,0.53,-2,-7,82*,-7,0.82
Fc1ccc(NC(=S)N/N=C/c2cccc(Br)c2)c(F)c1,4*,-7,22,-11,-4,-1.7
O=S(=O)(c1ccc(Cl)c(Cl)c1)c1snnc1-c1ccccc1,-0.55,1,84*,-9,-17,-0.49
COc1cccc(C(=O)NC(=S)Nc2ccc3c4c(cccc24)CC3)c1,5*,-7,49,-12,-19,/
OCCN1CCN(c2ncnc3c2c(-c2ccccc2)cn3-c2ccc(Br)cc2)CC1,-0.26,-1,85*,7,1,-0.6
O=C(CNC(=S)N(CCCN1CCOCC1)Cc1cccs1)NC1CCCC1,0.67,-3,-15,-9,35*,0.013
COc1ccc(CCNC(=O)CC2SC(N)=NC2=O)cc1OC (stereo unspecified),1.1,1,-12,-9,-5,1.1
O=C1C=C(Nc2ccc(Cl)cc2)CC(c2ccc(Cl)cc2)C1 (stereo unspecified),-0.59,-14,68*,/,-5,/
Cc1cc(OCC(=O)Nc2ccncc2)cc(C)c1Br,-0.31,-3,74*,/,2,-2.3
CC(=O)Nc1ccc(NC(=O)c2cccc(-c3cc4ccccc4oc3=O)c2)cc1,0.66,-4,-4,1,8,0.17
Cc1ccc(CSc2ncnc3c2cnn3-c2ccc(C)cc2)cc1,16*,-3,14,-6,-28,1.2
O=C(O)CC/C(=N\NC(=O)c1ccccc1Br)c1ccccc1,1.2,-9,5,-16,-4,-0.014
Cc1cccc(N2C(=O)CSC23CCCCC3)c1,/,-7,3,-5,4,-0.15
Cc1ccc(-c2nnc(-n3ncc(C#N)c3N)c3ccccc23)cc1C,-0.14,-5,-8,2,42*,-0.0014
CNC(=O)Cn1nc(C)c2ccccc2c1=O,/,0,24,1,-1,-0.43
O=C(COc1ccccc1)Nc1ccccc1Cl,0.32,-7,9,13,-2,-0.21
CC1(C)Cc2ccccc2C(/C(=N/O)C(N)=O)=N1,/,-2,-11,-7,6,-0.097
O=C(Nc1ccc(Cl)cc1C(=O)Nc1ccccn1)c1ccco1,-1.7,-9,25,-7,-15,/
NC(=O)c1cccc(C(N)=O)n1,1.5,2,-14,-8,3,-0.31
CCN1CCc2nc(NC(=O)c3ccccc3)sc2C1,0.7,-4,81*,-3,-25,-0.075
COc1cc(/C=C(\C#N)c2nc3ccccc3[nH]2)c([N+](=O)[O-])cc1OCc1ccccc1,-4.5*,-3,11,-1,-42,-2.8
Cc1cc(Br)c(OCc2ccc(C(=O)N/N=C3\CC4CC=CC34)cc2)c(Br)c1 (stereo unspecified),-0.47,-10,76*,-10,-31,-0.87
COC(=O)c1ccc(S(=O)(=O)N2Cc3ccccc3C2)cc1,-0.071,-8,8,4,-1,0.033
SMILES,Cl transport mod,RBBP9 inh,WT yeast gro inh,14-3-3 Bad PPI,p47phox inh,ROMK primary
CCOC(=O)C(=NC(C)CC)NNc1cccc(C(F)(F)F)c1 (stereo unspecified),/,-9,51,-6,5,1
CNC(=O)c1ccsc1NC(=O)c1ccc2c(c1)CCCC2,0.28,-16,72*,-9,-32,0.95
CCOC(=O)C1(CC2CCCCO2)CCN(S(=O)(=O)c2c(C)nn(C)c2C)CC1 (stereo unspecified),0.3,-10,-12,-10,-6,2
CCCC(=O)Nc1ccc(Cl)c(NC(=O)c2cccc(OC)c2)c1,0.28,-7,4,-11,-16,0.32
CCOc1ccc(-c2nc(CCl)cs2)cc1OC,-0.026,7,-4,-2,0,-0.63
O=C(CNc1ccc(Br)cc1)NNC1=NCCC1,0.02,-1,-4,-1,-6,-0.46
CC(=O)Nc1ccc(S(=O)(=O)NCC(=O)NC(C)c2ccc(S(N)(=O)=O)cc2)cc1 (stereo unspecified),1,-10,/,-2,-7,/
CCC(C)(C)c1ccc(Oc2ccc(N)cc2)cc1,0.37,-11,89*,-2,-5,0.0063
Cn1c(=O)c2nc(NCc3ccccc3)cnc2n(C)c1=O,-0.06,-2,-8,-12,-14,-2.5
O=C(CCc1ccccc1)NNC(=S)NC(=O)c1ccc(Cl)cc1,68*,-2,65*,-20,-6,1.9
Cc1cc(C(=O)NN)c(Cl)cc1Cl,-0.32,-3,/,2,-5,-0.51
COc1cc2nc(=S)n3[nH]c(CCn4nc(C)cc4C)nc3c2cc1OC,-0.36,-8,-7,-2,-3,/
O=C(C1CC1c1ccccc1)N1CCN(c2cccc(Cl)c2)CC1 (stereo unspecified),-0.94,4,77*,-8,-54,-1.4
CCn1cc(/C=N/NC(=O)COc2cccc3cccnc23)c2ccccc21,-0.25,-6,0,80*[fluorescence artefact?],41*,-0.21
CCNC(=S)N(CCc1c(C)[nH]c2ccc(C)cc12)Cc1cccs1,0.46,7,71*,-28,-10,-0.057
O=C(N1CCOCC1)N1CCN(C(c2ccccc2)c2ccccc2)CC1,-0.23,-6,95*,3,-15,/
CC1CC(C)CN(C(=O)Cn2cc(C=O)c3ccccc32)C1 (stereo unspecified),-0.087,-7,17,83*,-7,-0.065
COc1ccc(CN(C)C(=O)CCl)cc1,0.77,-5,-10,-4,-3,-0.48
S=c1[nH]nc(-c2ccco2)n1/N=C/c1c(Cl)cccc1Cl,1.9,5,/,20,-6,/
CC(=O)N1N=C2/C(=C/c3ccccc3)CCCC2C1c1ccccc1 (stereo unspecified),-1.6,-5,44,-2,-3,/
CCCc1[nH]n(-c2ccc(F)cc2)c(=O)c1C=Nc1ccc(C)cc1,0.026,-7,-13,-4,-10,-0.11
C/C(N=Nc1nc2ccccc2s1)=N\Nc1ccccc1O,1.7,-2,/,-5,24,0.12
COc1ccc(C/C(N)=N/OC(=O)Cc2ccccc2)cc1OC,/,-3,0,1,115*,/
CC(C)CCNC(=O)C(c1ccco1)N(CCCO)C(=O)Cn1nnc(-c2ccc(F)cc2)n1 (stereo unspecified),/,1,-4,-3,10,/
CCOC(=O)C1CCN(C(=O)COc2ccc(S(=O)(=O)N3CCCC3)cc2C)CC1,0.0002,-2,8,-13,-4,0.26
Cc1cccc(C(=O)NC(=S)NNC(=O)COc2c(C)cccc2C)c1,37*,-2,25,1,-10,2.7*

# Source: PubChem
